This is an account of results in ChEMBL document CHEMBL1124493, “Synthesis and tumor uptake of 5-82Br- and 5-131I-labeled 5-halo-1-(2-fluoro-2-deoxy-beta-D-ribofuranosyl)uracils” (J Med Chem, 1989).

In data set [1] the test system is Mus musculus. Briefly: Biodistribution of intravenously injected [82Br]-labeled compound in lung of BDF1 female mice bearing subcutaneous Lewis lung carcinoma after 0.5 hours. Type of data set: ADME, organism-based. Particulars: in vivo, iv. In outline: (§1)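 Female BDF1 mice with subcutaneous Lewis lung carcinoma given an iv injection of [82Br]-labelled nucleoside, 47-130 μg carrying 20-60 kBq 82Br. Tissues were excised, weighed wet and γ-counted. Values are percent injected dose per gram of wet tissue, mean ± standard deviation of six animals, with organ-to-tumour ratios derived.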

In data set [2] the test system is Mus musculus. Description: Biodistribution of intravenously injected [82Br]-labeled compound in tumor of BDF1 female mice bearing subcutaneous Lewis lung carcinoma after 1 hours. Type of data set: ADME, organism-based. Particulars: in vivo, iv.
Data set [3] concerns Mus musculus. Briefly: Biodistribution of intravenously injected [82Br]-labeled compound in skin of BDF1 female mice bearing subcutaneous Lewis lung carcinoma after 0.50 hours. Type of data set: ADME, organism-based, Zone of skin. The settings on record: in vivo, iv, 0.5 h. The method, boiled down:
as §1

Data set [4] relates to Mus musculus. Description: Biodistribution of intravenously injected [82Br]-labeled compound in bone of BDF1 female mice bearing subcutaneous Lewis lung carcinoma after 24 hours. Type of data set: ADME, organism-based, Bone element. The settings on record: in vivo, iv. The method, boiled down: (§2)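 82Br-labeled nucleoside given intravenously to female BDF1 mice bearing subcutaneous Lewis lung carcinoma, at 47-130 μg carrying 20-60 kBq. Mice sacrificed at each time point. Wet-weighed tissues γ-counted. Values are percent injected dose per gram wet tissue, mean ± SD, n = 6.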

Data set [5] concerns Mus musculus. Description: Biodistribution of intravenously injected [82Br]-labeled compound in bone of BDF1 female mice bearing subcutaneous Lewis lung carcinoma after 2 hours. In kind it is ADME, organism-based, Bone element. The settings on record: in vivo, iv. The method, boiled down: as §2
The test system of data set [6] is Mus musculus. Briefly: Biodistribution of intravenously injected [82Br]-labeled compound in spleen of BDF1 female mice bearing subcutaneous Lewis lung carcinoma after 0.50 hours. Type of data set: ADME, organism-based. The settings on record: in vivo, iv, 0.5 h. In outline:
as §1

The subject of data set [7] is Mus musculus. Description: Biodistribution of intravenously injected [82Br]-labeled compound in bone of BDF1 female mice bearing subcutaneous Lewis lung carcinoma after 8 hours. In kind it is ADME, organism-based, Bone element. The settings on record: in vivo, iv. The method, boiled down: as §2
Data set [8] deals with Mus musculus. Briefly: Biodistribution of intravenously injected [82Br]-labeled compound in tumor of BDF1 female mice bearing subcutaneous Lewis lung carcinoma after 24 hours. Type of data set: ADME, organism-based. Particulars: in vivo, iv.
The test system of data set [9] is Mus musculus. Briefly: Biodistribution of intravenously injected [82Br]-labeled compound in muscle of BDF1 female mice bearing subcutaneous Lewis lung carcinoma after 1 hours. Type of data set: ADME, organism-based, Muscle tissue. The settings on record: in vivo, iv. The method, boiled down:
as §1

For data set [10], the system named is Mus musculus. Description: Biodistribution of intravenously injected [82Br]-labeled compound in heart of BDF1 female mice bearing subcutaneous Lewis lung carcinoma after 4 hours. Type of data set: ADME, organism-based. The settings on record: in vivo, iv. In outline: as §1
The test system of data set [11] is Mus musculus. Description: Biodistribution of intravenously injected [82Br]-labeled compound in kidney of BDF1 female mice bearing subcutaneous Lewis lung carcinoma after 4 hours. Type of data set: ADME, organism-based. The settings on record: in vivo, iv. In outline:
as §1

In data set [12] the test system is Mus musculus. Briefly: Biodistribution of intravenously injected [82Br]-labeled compound in lung of BDF1 female mice bearing subcutaneous Lewis lung carcinoma after 2 hours. Type of data set: ADME, organism-based. The settings on record: in vivo, iv. In outline:
as §1

Data set [13] relates to Mus musculus. Description: Biodistribution of intravenously injected [82Br]-labeled compound in muscle of BDF1 female mice bearing subcutaneous Lewis lung carcinoma after 4 hours. Type of data set: ADME, organism-based, Muscle tissue. The settings on record: in vivo, iv. The method, boiled down:
as §1

The test system of data set [14] is Mus musculus. Description: Biodistribution of intravenously injected [82Br]-labeled compound in kidney of BDF1 female mice bearing subcutaneous Lewis lung carcinoma after 24 hours. Type of data set: ADME, organism-based. The settings on record: in vivo, iv. The method, boiled down:
as §1

Data set [15] deals with Mus musculus. Description: Biodistribution of intravenously injected [82Br]-labeled compound in lung of BDF1 female mice bearing subcutaneous Lewis lung carcinoma after 24 hours. Type of data set: ADME, organism-based. Particulars: in vivo, iv. The method, boiled down: as §1
Data set [16] has as its system Mus musculus. Description: Biodistribution of intravenously injected [82Br]-labeled compound in blood of BDF1 female mice bearing subcutaneous Lewis lung carcinoma after 1 hours. Type of data set: ADME, organism-based. Particulars: in vivo, iv. The method, boiled down:
as §2

Data set [17] deals with Mus musculus. Briefly: Biodistribution of intravenously injected [82Br]-labeled compound in blood of BDF1 female mice bearing subcutaneous Lewis lung carcinoma after 8 hours. Type of data set: ADME, organism-based. The settings on record: in vivo, iv. In outline:
as §2

Data set [18] has as its system Mus musculus. Briefly: Biodistribution of intravenously injected [82Br]-labeled compound in kidney of BDF1 female mice bearing subcutaneous Lewis lung carcinoma after 8 hours. In kind it is ADME, organism-based. The settings on record: in vivo, iv. In outline: as §1
Data set [19] concerns Mus musculus. Briefly: Biodistribution of intravenously injected [82Br]-labeled compound in liver of BDF1 female mice bearing subcutaneous Lewis lung carcinoma after 0.25 hours. Type of data set: ADME, organism-based. Particulars: in vivo, iv. The method, boiled down:
as §1

Data set [20] has as its system Mus musculus. Briefly: Biodistribution of intravenously injected [82Br]-labeled compound in heart of BDF1 female mice bearing subcutaneous Lewis lung carcinoma after 0.25 hours. Particulars: in vivo, iv. In kind it is ADME, organism-based. The method, boiled down: as §1
For data set [21], the species on record is Mus musculus. Briefly: Urinary [131I]- compound observed in BDF1 female mice bearing lewis lung tumor after 24 hr of injected [131I]-compound. Particulars: Urine. In kind it is functional, tissue-based.
Data set [22] has as its system Mus musculus. Description: Biodistribution of intravenously injected [131I]-labeled compound in blood of BDF1 female mice bearing subcutaneous Lewis lung carcinoma after 2 hours. In kind it is ADME, organism-based. Particulars: in vivo, iv. The method, boiled down:
(§3)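 Female BDF1 mice bearing subcutaneous Lewis lung carcinoma received a single intravenous dose of 0.5-1.8 μg of the 131I-labeled nucleoside (55-110 kBq). They were sacrificed at set times, and tissues were weighed wet and γ-counted. Activity is expressed as percent of injected dose per gram of wet tissue, given as mean ± standard deviation for six animals.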

Data set [23] has as its system Mus musculus. Briefly: Biodistribution of intravenously injected [131I]-labeled compound in skin of BDF1 female mice bearing subcutaneous Lewis lung carcinoma after 8 hours. Type of data set: ADME, organism-based, Zone of skin. Particulars: in vivo, iv. In outline: (§4)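 Female BDF1 mice with subcutaneous Lewis lung carcinoma given i.v. 0.5-1.8 μg of 131I-labeled nucleoside (55-110 kBq). Killed at set times. Tissues weighed wet and γ-counted. Radioactivity expressed as percent injected dose per gram wet tissue, mean ± SD of six animals.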

The species entered for data set [24] is Mus musculus. Description: Urinary [131I]5-iodouracil observed in BDF1 female mice bearing lewis lung tumor after 2-3 h of injected [131I]-compound. In kind it is functional, tissue-based. The settings on record: Urine.
The test system of data set [25] is Mus musculus. Briefly: Biodistribution of intravenously injected [131I]-labeled compound in tumor of BDF1 female mice bearing subcutaneous Lewis lung carcinoma after 0.25 hours. In kind it is ADME, organism-based. The settings on record: in vivo, iv. In outline: as §4
For data set [26], the system named is Mus musculus. Description: Biodistribution of intravenously injected [131I]-labeled compound in muscle of BDF1 female mice bearing subcutaneous Lewis lung carcinoma after 1 hours. Type of data set: ADME, organism-based, Muscle tissue. Particulars: in vivo, iv. The method, boiled down:
as §4

Data set [27] has as its system Mus musculus. Description: Biodistribution of intravenously injected [131I]-labeled compound in bone of BDF1 female mice bearing subcutaneous Lewis lung carcinoma after 24 hours. Type of data set: ADME, organism-based, Bone element. Particulars: in vivo, iv. The method, boiled down:
as §3

The test system of data set [28] is Mus musculus. Briefly: Biodistribution of intravenously injected [131I]-labeled compound in spleen of BDF1 female mice bearing subcutaneous Lewis lung carcinoma after 4 hours. Type of data set: ADME, organism-based. Particulars: in vivo, iv. The method, boiled down:
as §4

Data set [29] relates to Mus musculus. Briefly: Biodistribution of intravenously injected [131I]-labeled compound in blood of BDF1 female mice bearing subcutaneous Lewis lung carcinoma after 0.25 hours. In kind it is ADME, organism-based. Particulars: in vivo, iv. In outline:
as §3

The species entered for data set [30] is Mus musculus. Briefly: Urinary iodide observed in BDF1 female mice bearing lewis lung tumor after 6-7 hr of injected [131I]-compound. Type of data set: functional, tissue-based. Particulars: Urine.
Data set [31] has as its system Mus musculus. Description: Biodistribution of intravenously injected [131I]-labeled compound in skin of BDF1 female mice bearing subcutaneous Lewis lung carcinoma after 2 hours. In kind it is ADME, organism-based, Zone of skin. Particulars: in vivo, iv. The method, boiled down:
as §4

Data set [32] has as its system Mus musculus. Description: Biodistribution of intravenously injected [131I]-labeled compound in spleen of BDF1 female mice bearing subcutaneous Lewis lung carcinoma after 2 hours. Type of data set: ADME, organism-based. Particulars: in vivo, iv. In outline: as §4
Data set [33] concerns Mus musculus. Briefly: Biodistribution of intravenously injected [131I]-labeled compound in tumor of BDF1 female mice bearing subcutaneous Lewis lung carcinoma after 8 hours. Type of data set: ADME, organism-based. Particulars: in vivo, iv. The method, boiled down: as §4
Data set [34] deals with Mus musculus. Description: Biodistribution of intravenously injected [131I]-labeled compound in lung of BDF1 female mice bearing subcutaneous Lewis lung carcinoma after 4 hours. The settings on record: in vivo, iv. In kind it is ADME, organism-based. In outline: as §3
In data set [35] the test system is Mus musculus. Description: Biodistribution of intravenously injected [131I]-labeled compound in kidney of BDF1 female mice bearing subcutaneous Lewis lung carcinoma after 2 hours. The settings on record: in vivo, iv. Type of data set: ADME, organism-based. In outline: as §3
The subject of data set [36] is Mus musculus. Briefly: Biodistribution of intravenously injected [131I]-labeled compound in liver of BDF1 female mice bearing subcutaneous Lewis lung carcinoma after 0.50 hours. Type of data set: ADME, organism-based. The settings on record: in vivo, iv, 0.5 h. The method, boiled down:
as §3

The subject of data set [37] is Mus musculus. Description: Biodistribution of intravenously injected [131I]-labeled compound in spleen of BDF1 female mice bearing subcutaneous Lewis lung carcinoma after 8 hours. The settings on record: in vivo, iv. In kind it is ADME, organism-based. In outline:
as §4

Data set [38] concerns Mus musculus. Description: Biodistribution of intravenously injected [131I]-labeled compound in gut of BDF1 female mice bearing subcutaneous Lewis lung carcinoma after 1 hours. Type of data set: ADME, organism-based. Particulars: in vivo, iv. In outline: as §3

As to `O=c1[nH]c(=O)n([C@H]2O[C@@H](CO)[C@H](O)[C@H]2F)cc1Br`, the Injected dose/g turned out to be 0.91% in data set [1]; 0.67% in data set [2]; 0.72% in data set [3]; 0.14% in [4]; 0.26% in data set [5]; 0.59% in data set [6]. Also, the Injected dose/g in data set [7] amounted to 0.23%; in data set [8] it was 0.32%; in [9], 0.21%; in data set [10] it was 0.49%; in data set [11] it was 0.48%; in data set [12], 0.54%. The Injected dose/g in data set [13] was 0.12%; in data set [14], 0.36%; in [15] it was 0.35%; in data set [16], 0.78%; in [17], 0.72%; in data set [18] it was 0.53%. The Injected dose/g in data set [19] is recorded as 1.45%; in data set [20], 1.61%.
Turning to `O=c1[nH]c(=O)n([C@@H]2O[C@H](CO)[C@@H](O)[C@H]2F)cc1I`, the figures for the Radioactive constituents in data set [21], in data set [24] and in [30] were 37.4%, 0% and 39.8%, respectively. For the same molecule, the Injected dose/g in data set [22] came to 8.9%; in [23], 2.1%; in [25], 4.9%; in data set [26], 2.3%; in [27], 0.07%; in data set [28], 1.8%. Also, the Injected dose/g in data set [29] is listed as 19%; in data set [31], 3.2%; in [32], 1.8%; in data set [33], 1.9%; in [34], 4.5%; in data set [35] it was 8.5%. In addition, the Injected dose/g is 4.6% in [36], 1% in data set [37] and 2.5% in data set [38].
